Assay outcomes (PubChem)
In the library only some 3.5% were active in any assay of this set; here they are far more common.
MrgX1 ag: activates human MrgX1 receptor signaling | AID 588627 | B-score at 10 µM | MrgX1-HEK293 cells, Fluo-4 calcium fluorescence, agonist mode; active compounds read high | Q96LB2 | actives 0.44% (n = 310,000);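 active means calcium response B-score plate-corrected fluorescence ratio at least 3 library SD, with starting fluorescence B-score inside 5 SD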
Target sequence (Q96LB2 whole entry, looked up): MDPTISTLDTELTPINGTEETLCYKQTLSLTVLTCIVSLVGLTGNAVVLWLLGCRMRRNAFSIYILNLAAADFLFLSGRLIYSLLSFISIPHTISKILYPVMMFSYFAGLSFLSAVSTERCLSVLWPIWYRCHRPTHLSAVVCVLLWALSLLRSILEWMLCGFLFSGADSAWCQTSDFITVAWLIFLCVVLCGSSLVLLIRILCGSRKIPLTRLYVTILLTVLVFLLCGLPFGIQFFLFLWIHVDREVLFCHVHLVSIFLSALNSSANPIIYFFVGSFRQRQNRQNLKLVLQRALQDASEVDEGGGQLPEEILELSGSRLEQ
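times = overnight plating, then 30 min 37 °C plus 30 min room-temperature dye loading | assay system = stable human MrgX1 HEK293 cell line | input = fifteen thousand cells per well | signal = kinetic calcium dye fluorescence, Fluo-4 NW | dosing = compound delivered in addition one of three | read-out = B-scored fluorescence response ratio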
RGS4 pot: RGS4 potentiation or activation | HEK293 M3R/inducible RGS4, carbachol calcium flux Fluo4; active compounds read low | actives 0.92% (n = 310,000) | B-score at 10 µM;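 active means B-score of the integrated calcium signal more than 4 SD below the library mean, with starting fluorescence not abnormally high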;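 further: negative B-score means reduced calcium response which marks RGS4 activation or potentiation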
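test system = M3R-expressing HEK293 line, RGS4 induced by doxycycline | probe or stimulus = carbachol at ECmax as muscarinic agonist stimulus | timing = dye loading 30 min 37 °C, buffer rest 30 min RT | signal = calcium dye Fluo4 fluorescence | evaluation = B score from integrated fluorescence ratio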
MrgX1 allo act: human MrgX1 positive allosteric modulation, primary screen | actives 0.63% (n = 310,000) | MrgX1-HEK293, Fluo-4 calcium flux, FDSS; active compounds read high | B-score at 10 µM | AID 588675 | Q96LB2;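 active means plate-corrected calcium response at least 3 library SD above typical, normal starting fluorescence, not activating the receptor alone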;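 further: compound read alongside a low EC10 to EC30 dose of BAM8-22 agonist; peak minus trough fluorescence over baseline measured at the second addition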
MrgX1 antagonist: human MrgX1 receptor antagonism, primary screen | Q96LB2 | AID 588676 | MRGX1-HEK293 calcium flux, Fluo-4, BAM8-22 antagonism; active compounds read low | B-score at 10 µM | actives 1.3% (n = 310,000);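 active means calcium-response B-score plate-corrected more than 3 library SD below zero, starting fluorescence within 5 deviations, no agonist response on first addition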;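 further: peak minus trough fluorescence over baseline after final BAM8-22 challenge near maximal dose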
RGS4 block: human RGS4 inhibition. P49798. HEK293 M3R/RGS4 inducible, Fluo-4 calcium flux; active compounds read high; triggered by carbachol at its EC20. B-score at 10 µM. actives 0.45% (n = 310,000). AID 463165;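 active means B-score, a plate-corrected calcium signal, over three deviations above library mean, with baseline fluorescence within five deviations of library mean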;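 further: RGS4 expression induced by doxycycline in cells with stable M3 receptor; B-score is computed from the integrated fluorescence ratio over baseline after carbachol; higher B-score means a larger calcium signal and so more RGS4 inhibition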
Target sequence (P49798 whole entry, looked up): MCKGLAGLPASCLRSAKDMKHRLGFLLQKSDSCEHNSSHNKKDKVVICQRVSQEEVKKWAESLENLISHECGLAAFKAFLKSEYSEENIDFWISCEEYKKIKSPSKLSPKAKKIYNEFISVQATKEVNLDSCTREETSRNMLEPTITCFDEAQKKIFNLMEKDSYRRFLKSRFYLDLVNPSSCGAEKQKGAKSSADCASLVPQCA
RGS4 block valid: validation of RGS4 inhibitors | shares compounds with RGS4 block | HEK293 M3R/RGS4, carbachol calcium Fluo-4 fluorescence; carbachol added at its EC20; 0 = buffer wells, 100 = carbachol control | calcium response, % at 10 µM | actives 65% (n = 1,700) | AID 492999;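 active means duplicate-averaged calcium response above the buffer-only control mean plus 5 SD of those controls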;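 further: integrated fluorescence ratio F max minus min over baseline F0; higher response in RGS4-induced cells means RGS4 inhibition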
RGS4 uninduced: checks RGS4 inhibitor effects in non-induced HEK293 M3R cells | activity (percent), % at 10 µM | AID 493000 | carbachol calcium Fluo-4; submaximal (EC20) carbachol stimulus; buffer wells 0%, carbachol control wells 100% | shares compounds with RGS4 block | actives 20% (n = 1,900); call rule not given here;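 further: RGS4 induction absent so cells express M3R without RGS4; higher means more calcium signal and flags a non-specific hit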
RGS4 inh ctr2: second RGS4 inhibitor counter-screen in uninduced cells lacking carbachol; HEK293 M3R/RGS4 non-induced, Fluo-4 calcium, no carbachol; normalised: buffer wells 0%, carbachol wells 100%; calcium response (agonist-mode artifact), % at 10 µM; AID 493001; shares compounds with RGS4 block; actives 22% (n = 1,900);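 active means duplicate-averaged calcium rise in uninduced cells above buffer wells' mean plus 5 SD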
Large screens that a line does not name were inactive (follow-up assays come after a bar, where shown).

O=[N+]([O-])/C=C/c1cn(Cc2ccc(F)cc2)c2ccccc12	MrgX1 allo act 7.4, RGS4 block 6 | RGS4 block valid 42% | RGS4 uninduced inactive | RGS4 inh ctr2 68%
CN(Cc1ccccc1)C(=O)c1cc2ccccc2o1	none
CC1(C)Cc2nc(N3CCCC3)c(C#N)cc2CO1	none
COc1ccc(Br)cc1C(=O)Nc1cccc(NC(=O)c2ccco2)c1	none
COc1ccccc1N1CCN(S(=O)(=O)CCNC(=O)c2ccc(Br)o2)CC1	none
Cc1ccc(S(=O)(=O)N2CCCOC2CNC(=O)C(=O)NC2CCCCC2)cc1 (stereo unspecified)	none | RGS4 block valid inactive | RGS4 uninduced inactive | RGS4 inh ctr2 inactive
O=C(c1c[nH]c(C(=O)C(Cl)(Cl)Cl)c1)c1ccccc1Br	none
O=C(Nc1ccc(Br)cc1)Nc1ccccc1F	none
CC1CCN(C(=O)COC(=O)CNC(=O)C23CC4CC(CC(C4)C2)C3)CC1	none
CCOCCCNC(=O)/C(C#N)=C/c1ccc([N+](=O)[O-])o1	MrgX1 allo act 8.41, RGS4 block 8.07 | RGS4 block valid 31.0% | RGS4 uninduced inactive | RGS4 inh ctr2 inactive
Cc1cc(C)n(-c2ccc(C(=O)O)cc2)n1	none
CC(C)CN(C(=O)CCCSc1nc2ccccc2[nH]1)c1c(N)n(Cc2ccccc2)c(=O)[nH]c1=O	none
COc1ccc(C(=O)NCc2nnc(SCC(=O)N3CCOCC3)o2)cc1OC	none
O=C(NN1C(=O)C2C3C=CC([C@@H]2C1=O)C31CC1)c1ccccc1 (stereo partly specified)	none
O=c1[nH]c(/C=C/c2ccccc2Cl)c([N+](=O)[O-])c(=O)[nH]1	RGS4 block 10 | RGS4 block valid 44% | RGS4 uninduced 42% | RGS4 inh ctr2 inactive
CN(C)S(=O)(=O)c1ccc(C(=O)NCCN2C(=O)S/C(=C\c3cccnc3)C2=O)cc1	none
CCCCCC(=O)Nc1ccc(C(=O)COC(=O)Cn2cnc3c2c(=O)n(C)c(=O)n3C)cc1	none
CC1(C)CC(=O)c2sc(NC(=O)c3ccccc3)nc2C1	none
Cc1ccc(-c2nc3ccccc3nc2-c2ccccc2)cc1	none
Cc1ccc(/C=c2\sc3n(c2=O)CN(c2ccc(Br)cc2)CN=3)o1	none
COc1ccc(CC(=O)Nc2ccc(-c3nnc(-c4ccccc4)o3)cc2)cc1OC	none
O=C1ON=C(c2ccccc2)/C1=C/c1ccc(O)c(O)c1	RGS4 block 5.7 | RGS4 block valid 26% | RGS4 uninduced inactive | RGS4 inh ctr2 53%
COc1cccc(C(C[N+](=O)[O-])c2c(C)[nH]n(-c3ccccc3)c2=O)c1 (stereo unspecified)	MrgX1 ag 49.6, RGS4 block 14.9 | RGS4 block valid 6.0% | RGS4 uninduced inactive | RGS4 inh ctr2 10.5%
Cc1noc(/C=C/c2ccccn2)c1[N+](=O)[O-]	RGS4 block 6.8 | RGS4 block valid 27% | RGS4 uninduced 30% | RGS4 inh ctr2 inactive
O=C(C1=C(O)C(=O)N(Cc2ccco2)C1c1cccc(Cl)c1)c1ccco1 (stereo unspecified)	none | RGS4 block valid inactive | RGS4 uninduced inactive | RGS4 inh ctr2 inactive
Brc1ccc(/C=N/Nc2ccc3ccccc3n2)cc1	none
Cc1nnnn1/C(=C\c1ccccc1)C(=O)OCC(=O)NC1CCCCC1	RGS4 block 6.4 | RGS4 block valid 12% | RGS4 uninduced inactive | RGS4 inh ctr2 9.0%
O=C(O)CCCCCN1C(=O)/C(=C\c2ccc(-c3ccc(Cl)cc3)o2)SC1=S	RGS4 pot -11, RGS4 block 36 | RGS4 block valid 44% | RGS4 uninduced inactive | RGS4 inh ctr2 48%
CCN(CC)C(=N)/C(C#N)=N/Nc1ccccc1	none
O=C(CCNc1ccc(F)cc1)c1ccco1	RGS4 block 5.4 | RGS4 block valid 11% | RGS4 uninduced inactive | RGS4 inh ctr2 inactive
COc1cccc(NC(=O)C(OC(=O)c2ccc([N+](=O)[O-])o2)c2ccccc2)c1 (stereo unspecified)	none
COc1ccc(C(=O)NCCN2C(=O)S/C(=C\c3cccnc3)C2=O)cc1[N+](=O)[O-]	none | RGS4 block valid inactive | RGS4 uninduced inactive | RGS4 inh ctr2 inactive
Cc1ccccc1N/N=C/c1sc(=O)n(Cc2cccc(C(=O)O)c2)c1Cl	none
CN(Cc1cnccn1)C(=O)CC1C(=O)NCCN1Cc1ccc(F)cc1Cl (stereo unspecified)	RGS4 block 4.81 | RGS4 block valid inactive | RGS4 uninduced inactive | RGS4 inh ctr2 82.5%
CC(=O)C1=C(O)C(=O)N(c2cc(C(C)(C)C)on2)C1c1ccc(Br)cc1 (stereo unspecified)	RGS4 block 7.77 | RGS4 block valid 44.0% | RGS4 uninduced 30.5% | RGS4 inh ctr2 inactive
CCCc1[nH]nc2c1C(c1cn[nH]c1-c1ccc(F)cc1)C(C#N)=C(N)O2 (stereo unspecified)	RGS4 block 16.4 | RGS4 block valid 38.5% | RGS4 uninduced 43.5% | RGS4 inh ctr2 15.0%
Cc1c(Br)c([N+](=O)[O-])nn1CC(=O)NC1CCCCCC1	none
COc1ccc(/C(O)=C/C(=O)C(=O)NNC(=O)c2ccccc2)cc1	none
CC(=O)C1=C(O)C(=O)N(c2cc(C(C)(C)C)on2)C1c1ccc(C(C)C)cc1 (stereo unspecified)	none | RGS4 block valid inactive | RGS4 uninduced inactive | RGS4 inh ctr2 55.5%
CC(=O)Nc1cccc(C(=O)/C=C/c2ccc(F)cc2)c1	none | RGS4 block valid inactive | RGS4 uninduced inactive | RGS4 inh ctr2 10%
COc1cc(/C=C/C(=O)c2ccc(C)cc2)ccc1OCC#N	none | RGS4 block valid inactive | RGS4 uninduced 32% | RGS4 inh ctr2 inactive
O=C1c2ccccc2C(=O)N1Nc1ccccc1	none
CC(NC(=O)C(=O)NCCN1CCN(C(=O)c2ccccc2Br)CC1)c1ccccc1 (stereo unspecified)	none
Cc1cc(C)cc(OCC(O)Cn2nc(C)cc2C)c1 (stereo unspecified)	none
CS(=O)(=O)c1ccc(C(=O)NCCN2C(=O)S/C(=C\c3cccnc3)C2=O)cc1[N+](=O)[O-]	RGS4 block 5.72 | RGS4 block valid 22.5% | RGS4 uninduced inactive | RGS4 inh ctr2 inactive
N#C/C(=C/c1ccc([N+](=O)[O-])cc1)C(N)=O	RGS4 block 6.39 | RGS4 block valid 36.0% | RGS4 uninduced 36.5% | RGS4 inh ctr2 15.0%
CC1=NOC(=O)/C1=C/c1ccc(O)c(Cl)c1	MrgX1 ag 37, RGS4 block 8.2 | RGS4 block valid 17% | RGS4 uninduced inactive | RGS4 inh ctr2 50%
COC(=O)c1ccc(/C=C/C(=O)c2ccc(OC)c(OC)c2)cc1	RGS4 block 8.9 | RGS4 block valid 7.0% | RGS4 uninduced 44% | RGS4 inh ctr2 inactive
CC(c1ccccc1)N1C(=O)/C(=C/c2ccncc2)SC1=S (stereo unspecified)	RGS4 block 7 | RGS4 block valid 6.5% | RGS4 uninduced 34% | RGS4 inh ctr2 inactive
